What was measured:
[1] = Biodistribution in baboon kidney medulla at 170 mg, iv after 15 mins; assay type: ADME, organism-based; conditions: papio hamadryas, read-out: Drug uptake
Outline: (§1)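 Micro-dose [11C]-labelled drug given i.v. via a radial arm vein to baboons anaesthetised with ketamine (10 mg/kg i.m.), then maintained on oxygen, nitrous oxide and isoflurane (1–4%). Torso PET regions of interest were drawn by hand to give time-activity curves in %ID/cc. µg/ml values were estimated assuming a 10 mg/kg dose, a 17 kg baboon and signal coming from intact drug.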

[2] = Biodistribution in baboon kidney medulla at 170 mg, iv after 60 mins; assay type: ADME, organism-based; conditions: papio hamadryas, read-out: Drug uptake; outline: as §1
[3] = Biodistribution in baboon gallbladder at 170 mg, iv after 30 mins; assay type: ADME, organism-based, Gall bladder; conditions: papio hamadryas, read-out: Drug uptake; outline: as §1
[4] = Biodistribution in baboon Liver at 170 mg, iv after 30 mins; assay type: ADME, organism-based; conditions: papio hamadryas, read-out: Drug uptake; outline: as §1
[5] = Biodistribution in baboon whole brain at 170 mg, iv after 30 mins; assay type: ADME, organism-based; conditions: papio hamadryas, read-out: Drug uptake
Outline: (§2)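 Brain PET ran 90 min after i.v. [11C]-labelled drug in anaesthetised baboons. Whole-brain regions of interest gave time-activity curves in %ID/cc. µg/ml values were estimated from baboon weight (17 kg) and the recommended human daily dose per kg, assuming signal comes from intact drug.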

[6] = Biodistribution in baboon plasma at 170 mg, iv after 30 mins; assay type: ADME, organism-based; conditions: papio hamadryas, read-out: Drug uptake
Outline: (§3)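 Anaesthetised baboons received [11C]-labelled drug i.v. (radial arm vein) by PET protocol. Arterial blood was drawn from a popliteal catheter every 5 s for 2 min, then at 2–90 min. Plasma activity is given as %ID/cc. µg/ml values were estimated from the human daily dose per kg scaled to a 17 kg baboon, assuming signal comes from intact drug.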

[7] = Biodistribution in baboon kidney medulla at 170 mg, iv after 90 mins; assay type: ADME, organism-based; conditions: papio hamadryas, read-out: Drug uptake; outline: as §1
[8] = Biodistribution in baboon whole brain at 170 mg, iv after 60 mins; assay type: ADME, organism-based; conditions: papio hamadryas, read-out: Drug uptake; outline: as §2
[9] = Biodistribution in baboon Liver at 170 mg, iv after 90 mins; assay type: ADME, organism-based; conditions: papio hamadryas, read-out: Drug uptake; outline: as §1
[10] = Biodistribution in baboon whole brain at 170 mg, iv after 90 mins; assay type: ADME, organism-based; conditions: papio hamadryas, read-out: Drug uptake; outline: as §2
[11] = Biodistribution in baboon lung at 170 mg, iv after 90 mins; assay type: ADME, organism-based; conditions: papio hamadryas, read-out: Drug uptake; outline: as §1
[12] = Biodistribution in baboon heart at 170 mg, iv after 60 mins; assay type: ADME, organism-based; conditions: papio hamadryas, read-out: Drug uptake; outline: as §1
[13] = Biodistribution in baboon plasma at 170 mg, iv after 90 mins; assay type: ADME, organism-based; conditions: papio hamadryas, read-out: Drug uptake; outline: as §3
[14] = Biodistribution in baboon plasma at 170 mg, iv after 60 mins; assay type: ADME, organism-based; conditions: papio hamadryas, read-out: Drug uptake; outline: as §3
[15] = Biodistribution in baboon Liver at 170 mg, iv after 15 mins; assay type: ADME, organism-based; conditions: papio hamadryas, read-out: Drug uptake; outline: as §1
[16] = Biodistribution in baboon gallbladder at 170 mg, iv after 60 mins; assay type: ADME, organism-based, Gall bladder; conditions: papio hamadryas, read-out: Drug uptake; outline: as §1
[17] = Biodistribution in baboon lung at 170 mg, iv after 30 mins; assay type: ADME, organism-based; conditions: papio hamadryas, read-out: Drug uptake; outline: as §1
[18] = Biodistribution in baboon kidney cortex at 170 mg, iv after 30 mins; assay type: ADME, organism-based; conditions: papio hamadryas, read-out: Drug uptake; outline: as §1
[19] = Biodistribution in baboon kidney cortex at 170 mg, iv after 60 mins; assay type: ADME, organism-based; conditions: papio hamadryas, read-out: Drug uptake; outline: as §1
[20] = Biodistribution in baboon gallbladder at 170 mg, iv after 15 mins; assay type: ADME, organism-based, Gall bladder; conditions: papio hamadryas, read-out: Drug uptake; outline: as §1
[21] = Biodistribution in baboon lung at 170 mg, iv after 60 mins; assay type: ADME, organism-based; conditions: papio hamadryas, read-out: Drug uptake; outline: as §1
[22] = Biodistribution in baboon kidney cortex at 170 mg, iv after 90 mins; assay type: ADME, organism-based; conditions: papio hamadryas, read-out: Drug uptake; outline: as §1
[23] = Biodistribution in baboon gallbladder at 170 mg, iv after 90 mins; assay type: ADME, organism-based, Gall bladder; conditions: papio hamadryas, read-out: Drug uptake; outline: as §1
[24] = Biodistribution in baboon kidney cortex at 170 mg, iv after 15 mins; assay type: ADME, organism-based; conditions: papio hamadryas, read-out: Drug uptake; outline: as §1
[25] = Biodistribution in baboon Liver at 170 mg, iv after 60 mins; assay type: ADME, organism-based; conditions: papio hamadryas, read-out: Drug uptake; outline: as §1
[26] = Biodistribution in baboon heart at 170 mg, iv after 90 mins; assay type: ADME, organism-based; conditions: papio hamadryas, read-out: Drug uptake; outline: as §1
[27] = Biodistribution in baboon plasma at 170 mg, iv after 15 mins; assay type: ADME, organism-based; conditions: papio hamadryas, read-out: Drug uptake; outline: as §3
[28] = Biodistribution in baboon kidney medulla at 170 mg, iv after 30 mins; assay type: ADME, organism-based; conditions: papio hamadryas, read-out: Drug uptake; outline: as §1
[29] = Biodistribution in baboon heart at 170 mg, iv after 15 mins; assay type: ADME, organism-based; conditions: papio hamadryas, read-out: Drug uptake; outline: as §1
[30] = Biodistribution in human lung at 108.7 mg, iv after 3 hrs; assay type: ADME, organism-based; conditions: read-out: Drug uptake
[31] = Biodistribution in baboon heart at 170 mg, iv after 30 mins; assay type: ADME, organism-based; conditions: papio hamadryas, read-out: Drug uptake; outline: as §1
[32] = Biodistribution in baboon lung at 170 mg, iv after 15 mins; assay type: ADME, organism-based; conditions: papio hamadryas, read-out: Drug uptake; outline: as §1
[33] = Biodistribution in iv dosed monkey brain after 6 hrs; assay type: ADME, organism-based, Macaca mulatta; conditions: rhesus monkey, read-out: Drug uptake

## CO[C@H]1/C=C/O[C@@]2(C)Oc3c(C)c(O)c4cc(c(/C=N/N5CCN([11CH3])CC5)c(O)c4c3C2=O)NC(=O)/C(C)=C\C=C\C(C)[C@H](O)[C@@H](C)[C@@H](O)[C@@H](C)[C@H](OC(C)=O)[C@@H]1C (stereo partly drawn)
[1]
  concentration at 0.25 h: 36.4 µg/mL
[2]
  concentration at 1 h: 6.73 µg/mL
[3]
  concentration at 0.5 h: 586 µg/mL
[4]
  concentration at 0.5 h: 276 µg/mL
[5]
  concentration at 0.5 h: 1.09 µg/mL
[6]
  concentration at 0.5 h: 1.5 µg/mL
[7]
  concentration at 1.5 h: 9.44 µg/mL
[8]
  concentration at 1 h: 0.912 µg/mL
[9]
  concentration at 1.5 h: 300 µg/mL
[10]
  concentration at 1.5 h: 1.21 µg/mL
[11]
  concentration at 1.5 h: 6.78 µg/mL
[12]
  concentration at 1 h: 1.93 µg/mL
[13]
  concentration at 1.5 h: 1.16 µg/mL
[14]
  concentration at 1 h: 1.14 µg/mL
[15]
  concentration at 0.25 h: 259 µg/mL
[16]
  concentration at 1 h: 983 µg/mL
[17]
  concentration at 0.5 h: 2.83 µg/mL
[18]
  concentration at 0.5 h: 6.34 µg/mL
[19]
  concentration at 1 h: 0.43 µg/mL
[20]
  concentration at 0.25 h: 121 µg/mL
[21]
  concentration at 1 h: 2.53 µg/mL
[22]
  concentration at 1.5 h: 8.19 µg/mL
[23]
  concentration at 1.5 h: 1010 µg/mL
[24]
  concentration at 0.25 h: 15.8 µg/mL
[25]
  concentration at 1 h: 288 µg/mL
[26]
  concentration at 1.5 h: 6.8 µg/mL
[27]
  concentration at 0.25 h: 2.81 µg/mL
[28]
  concentration at 0.5 h: 11.6 µg/mL
[29]
  concentration at 0.25 h: 7.28 µg/mL
[30]
  concentration at 3 h: 1790 ng/g
[31]
  concentration at 0.5 h: 5.28 µg/mL
[32]
  concentration at 0.25 h: 5.03 µg/mL

## CO[C@H]1/C=C/O[C@@]2(C)Oc3c(C)c(O)c4cc(c(/C=N/N5CCN([14CH3])CC5)c(O)c4c3C2=O)NC(=O)/C(C)=C\C=C\C(C)[C@H](O)[C@@H](C)[C@@H](O)[C@@H](C)[C@H](OC(C)=O)[C@@H]1C (stereo partly drawn)
[33]
  concentration at 6 h: 870 ng/g

Reference: ChEMBL document CHEMBL1156308 (J Med Chem, 2010)
